Screens deposited in PubChem by several laboratories.
NR1D1 modulator: modulators of human Rev-erb alpha DNA binding; Rev-erbα–FITC-DNA binding, fluorescence polarization, 90 min; activity, % at 10 µM; 370,000 compounds, 0.79% hits;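 active = activity above about 14%, limit read from the data; passing the limit was not always enough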
MsrA inhibitor: bovine MsrA inhibition. purified bovine MsrA, absorbance read-out. inhibition, % at 15.5 µM. 360,000 compounds, 0.75% hits
ASAP1 GAP inh: inhibitors of human ASAP1 ArfGAP activity. Q9ULH1. ASAP1-stimulated ARF1 GTP hydrolysis, GDP FP detection. inhibition, % at 16.5 µM. 360,000 compounds, 0.19% hits; in the data active = inhibition above about 25%
Target sequence (Q9ULH1 325-724 limits assumed): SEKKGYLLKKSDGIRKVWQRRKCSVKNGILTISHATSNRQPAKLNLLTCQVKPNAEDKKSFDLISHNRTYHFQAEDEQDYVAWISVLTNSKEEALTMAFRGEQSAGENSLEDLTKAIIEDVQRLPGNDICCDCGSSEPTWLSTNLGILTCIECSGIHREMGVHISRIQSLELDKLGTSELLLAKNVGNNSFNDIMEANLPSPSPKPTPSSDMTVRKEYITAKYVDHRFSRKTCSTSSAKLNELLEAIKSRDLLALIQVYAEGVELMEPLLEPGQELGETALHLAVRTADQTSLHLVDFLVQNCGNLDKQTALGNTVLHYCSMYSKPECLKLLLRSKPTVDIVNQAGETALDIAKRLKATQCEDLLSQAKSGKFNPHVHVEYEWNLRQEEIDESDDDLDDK
sPLA2-III inh: Blocks human group III sPLA2 activity; inhibition, % at 12.2 µM; QFRET BODIPY PC-A2 liposome hydrolysis, fluorescence; 370,000 compounds, 0.56% hits; AID 743126;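 active = inhibition above mean plus 3 SD of compounds lying within the high and low control bounds, cut at about 19% in these data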
ARFGAP1 inh: inhibitors of rat ARFGAP1; 360,000 compounds, 0.26% hits; Arfgap1-stimulated ARF1 GTP hydrolysis, GDP FP detection; inhibition, % at 16.5 µM;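 active = inhibition above a per-plate limit, mean inhibition of low control wells plus 3 SD, cut at about 25% in these data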
Target sequence (Q62848 1-136 limits assumed): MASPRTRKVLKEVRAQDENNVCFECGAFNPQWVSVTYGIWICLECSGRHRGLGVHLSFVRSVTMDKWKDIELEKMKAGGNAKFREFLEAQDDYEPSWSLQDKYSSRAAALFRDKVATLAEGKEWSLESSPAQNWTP
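Repeats: one replicate per compound; assay system: rat Arfgap1 catalytic domain, aa 1-136; times: enzyme reaction 120 min at 25 °C after 20 min preincubation; detection: FP of antibody-bound GDP Alexa 633 tracer, ex 620/em 688 nm; benchmarks: high control wells lacking Arfgap1, low control full reaction with DMSO; reagent: human ARF1(Δ1-17)-GTP substrate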
bovine MsrA act: activates bovine MsrA enzyme; 360,000 compounds, 0.3% hits; activation, % at 10.6 µM; purified bovine MsrA, absorbance read-out; in the data active = activation above about 7.5%
MsrA inh confirm: bovine MsrA inhibition, confirmed | purified bovine MsrA, absorbance read-out | 2,300 compounds, 41% hits | inhibition, % at 15.5 µM | AID 651822 | shares compounds with MsrA inhibitor;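 also: coupled to thioredoxin reductase with NADPH and selenocystamine and DMSO as substrate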
A number is an active result. Sampled rows, rich in hits. Any-hit rate of the full collection: about 2.7%. Rule as the data show it, unless noted: active = inhibition above about 4.5%; inactive = the rest.

Results for COC(=O)C1CN(Cc2ccc(C)cc2)CCS(=O)(=O)N1Cc1cn(Cc2ccccc2)nn1 (centres undefined) ?
NR1D1 modulator: inactive; sPLA2-III inh: inactive

How did CNC(=O)c1cc2ccc(OC)cc2oc1=O do in these assays?
NR1D1 modulator: inactive; MsrA inhibitor: 5.2; ASAP1 GAP inh: inactive; sPLA2-III inh: inactive; ARFGAP1 inh: inactive; bovine MsrA act: inactive; MsrA inh confirm: 5.7

How did CCOC(=O)N/N=C/c1cc(OC)c(O)c(OC)c1 do in these assays?
NR1D1 modulator: inactive; MsrA inhibitor: inactive; ASAP1 GAP inh: inactive; sPLA2-III inh: inactive; ARFGAP1 inh: inactive; bovine MsrA act: inactive

What do the screens show for `NC(=O)CN1C(=O)C(O)(CC(=O)/C=C\C=C\c2ccccc2)c2ccccc21` (centres undefined)?
NR1D1 modulator: inactive; MsrA inhibitor: 5.4; ASAP1 GAP inh: inactive; sPLA2-III inh: inactive; ARFGAP1 inh: inactive; bovine MsrA act: inactive; MsrA inh confirm: 5.0

What do the screens show for `COc1ccc2c(COC(=O)CCS(=O)(=O)c3ccccc3)cc(=O)oc2c1`?
bovine MsrA act: inactive

Results for CCc1noc(C)c1C(=O)Nc1nc(-c2cc(C)ccc2C)c(C)s1 ?
NR1D1 modulator: inactive; MsrA inhibitor: 18.2; ASAP1 GAP inh: inactive; sPLA2-III inh: inactive; ARFGAP1 inh: inactive; bovine MsrA act: inactive; MsrA inh confirm: 21.2

What do the screens show for `CC(=O)c1ccc(OC(C)C)c(CSC(=N)N)c1`?
NR1D1 modulator: inactive; MsrA inhibitor: inactive; ASAP1 GAP inh: inactive; sPLA2-III inh: inactive; ARFGAP1 inh: inactive; bovine MsrA act: inactive

How did CSc1ccc(/C=N/NC(=O)CNc2ccc3ccccc3c2)cc1 do in these assays?
NR1D1 modulator: inactive; MsrA inhibitor: inactive; ASAP1 GAP inh: inactive; sPLA2-III inh: inactive; ARFGAP1 inh: inactive; bovine MsrA act: inactive

What do the screens show for `S=C(N/N=C/c1ccc2ncccc2c1)Nc1cccnc1`?
NR1D1 modulator: inactive; MsrA inhibitor: 7.2; ASAP1 GAP inh: inactive; sPLA2-III inh: inactive; ARFGAP1 inh: inactive; bovine MsrA act: inactive; MsrA inh confirm: inactive

Results for CNC(=O)N(O)C1N(C)C(=O)N(CC(=O)OC)C1(C)C (centres undefined) ?
MsrA inhibitor: inactive; ASAP1 GAP inh: inactive; sPLA2-III inh: inactive; ARFGAP1 inh: inactive; bovine MsrA act: inactive

What do the screens show for `CCN(CC)c1ccc(/C=N/NS(=O)(=O)c2ccc(CNC(C)=O)cc2)cc1`?
NR1D1 modulator: inactive; MsrA inhibitor: 6.2; ASAP1 GAP inh: inactive; sPLA2-III inh: inactive; ARFGAP1 inh: inactive; bovine MsrA act: inactive; MsrA inh confirm: inactive

How did COc1ccc(S[C@]2(C(=O)N3CCOCC3)CC(=O)N(c3ccc(Cl)cc3)[C@@H]2c2ccc(OC)cc2)cc1 do in these assays?
NR1D1 modulator: inactive; sPLA2-III inh: inactive

What do the screens show for `COc1ccc(/C=N/NC(=O)c2cnccn2)cc1O`?
NR1D1 modulator: inactive; MsrA inhibitor: 4.8; ASAP1 GAP inh: inactive; sPLA2-III inh: inactive; ARFGAP1 inh: inactive; bovine MsrA act: inactive; MsrA inh confirm: 4.8

What do the screens show for `CCN(CC)c1ccc(/C=N/NC(=O)CCC(=O)NCc2ccccc2)c(O)c1`?
NR1D1 modulator: inactive; MsrA inhibitor: 4.7; ASAP1 GAP inh: inactive; sPLA2-III inh: inactive; ARFGAP1 inh: inactive; bovine MsrA act: inactive; MsrA inh confirm: 4.8

How did CCC1Cc2c(nc(N)c3c(N)nc(N4CCOCC4)c(C#N)c23)O1 (centres undefined) do in these assays?
NR1D1 modulator: inactive; MsrA inhibitor: inactive; ASAP1 GAP inh: inactive; sPLA2-III inh: inactive; ARFGAP1 inh: inactive; bovine MsrA act: inactive

Results for CCN1CCN(c2nc3ccccc3nc2NS(=O)(=O)c2ccc(NC(C)=O)cc2)CC1 ?
NR1D1 modulator: inactive; MsrA inhibitor: 4.7; ASAP1 GAP inh: inactive; sPLA2-III inh: inactive; ARFGAP1 inh: inactive; bovine MsrA act: inactive; MsrA inh confirm: inactive

Results for CC(=O)C1=C(C)N(Cc2ccc(F)cc2)C(=S)NC1c1ccc(Cl)cc1 (centres undefined) ?
NR1D1 modulator: inactive; MsrA inhibitor: inactive; ASAP1 GAP inh: inactive; sPLA2-III inh: inactive; ARFGAP1 inh: inactive

What do the screens show for `Cc1ccc2c(c1)C(O)(CC(=O)/C=C/C=C/c1ccccc1)C(=O)N2` (centres undefined)?
NR1D1 modulator: inactive; MsrA inhibitor: 6.3; ASAP1 GAP inh: inactive; sPLA2-III inh: inactive; ARFGAP1 inh: inactive; bovine MsrA act: inactive; MsrA inh confirm: inactive

Results for C#CCCCN([C@H](C(=O)OC)C(C)C)S(=O)(=O)c1ccc(F)cc1Br ?
NR1D1 modulator: inactive; sPLA2-III inh: inactive

How did COc1ccc(/C=N/NC(=O)c2cc(=O)[nH]c3ccccc23)cc1OC do in these assays?
NR1D1 modulator: inactive; MsrA inhibitor: 4.7; ASAP1 GAP inh: inactive; sPLA2-III inh: inactive; ARFGAP1 inh: inactive; bovine MsrA act: inactive; MsrA inh confirm: inactive

What do the screens show for `O=C1C(Cl)=C(NCCCN2CCOCC2)C(=O)N1CCc1ccccc1`?
NR1D1 modulator: inactive; MsrA inhibitor: 26.9; ASAP1 GAP inh: inactive; sPLA2-III inh: inactive; ARFGAP1 inh: inactive; bovine MsrA act: inactive; MsrA inh confirm: 25.2

What do the screens show for `Cc1ccc(-c2nc3ccccc3o2)cc1NC(=O)Cc1cccs1`?
NR1D1 modulator: inactive; MsrA inhibitor: inactive; ASAP1 GAP inh: inactive; sPLA2-III inh: inactive; ARFGAP1 inh: inactive; bovine MsrA act: inactive

How did COc1cc(/C=N/NC(=O)C(N)=O)cc(OC)c1O do in these assays?
NR1D1 modulator: inactive; MsrA inhibitor: 4.8; ASAP1 GAP inh: inactive; sPLA2-III inh: inactive; ARFGAP1 inh: inactive; bovine MsrA act: inactive; MsrA inh confirm: inactive

What do the screens show for `COc1cc(/C=N/NC(=O)c2cc3ccccc3[nH]2)ccc1O`?
NR1D1 modulator: inactive; MsrA inhibitor: 8.4; ASAP1 GAP inh: inactive; sPLA2-III inh: inactive; ARFGAP1 inh: inactive; bovine MsrA act: inactive; MsrA inh confirm: 5.9

What do the screens show for `Cc1cc2n(c(=O)c1C#N)CCCN2c1cccc(Cl)c1`?
NR1D1 modulator: inactive; MsrA inhibitor: 6.9; ASAP1 GAP inh: inactive; sPLA2-III inh: inactive; ARFGAP1 inh: inactive; bovine MsrA act: inactive; MsrA inh confirm: 5.5

What do the screens show for `CCCCCCn1cnc2c(c1=O)c1nc3ccccc3nc1n2/N=C/c1ccco1`?
NR1D1 modulator: inactive; MsrA inhibitor: inactive; ASAP1 GAP inh: inactive; sPLA2-III inh: inactive; ARFGAP1 inh: inactive; bovine MsrA act: inactive

What do the screens show for `Cc1c(/C(O)=C2\C(=O)C(=O)N(CCN(C)C)C2c2cccnc2)cnn1-c1ccccc1` (centres undefined)?
NR1D1 modulator: inactive; MsrA inhibitor: inactive; ASAP1 GAP inh: inactive; sPLA2-III inh: inactive; ARFGAP1 inh: inactive; bovine MsrA act: inactive

How did C=CCN1C(=O)[C@@H](CC(=O)NCc2ccc(C)o2)[C@]2(C(=O)OC)CCCCC=C12 do in these assays?
NR1D1 modulator: inactive; sPLA2-III inh: inactive

Results for CCc1nnn2c1Cn1c3ccccc3c(=O)n1[C@@H](C)C2 ?
NR1D1 modulator: inactive; sPLA2-III inh: inactive

How did COc1c(O)ccc(/C=N\NC(=O)c2ccc3c(c2)OCO3)c1[N+](=O)[O-] do in these assays?
NR1D1 modulator: inactive; MsrA inhibitor: 8.1; ASAP1 GAP inh: inactive; sPLA2-III inh: inactive; ARFGAP1 inh: inactive; bovine MsrA act: inactive; MsrA inh confirm: 4.9

What do the screens show for `COc1ccc(-c2ccc(SCC(=O)Nc3cccc(C(C)=O)c3)nn2)cc1OC`?
NR1D1 modulator: inactive; MsrA inhibitor: inactive; ASAP1 GAP inh: inactive; sPLA2-III inh: inactive; ARFGAP1 inh: inactive; bovine MsrA act: inactive
